Source: PubChem (several laboratories)
ABCB1 inh = ABCB1 efflux pump inhibitors, primary screen, cell-based, multiplex, flow cytometry, ABCG2 counter-screen | ATP-dependent translocase ABCB1 (Homo sapiens), P08183 | CCRF-Adr cells, JC-1 efflux | inhibition, % at 6.6 µM | 0.067% of 190,000 active; in the data active = inhibition above about 40%;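 note: higher value means more JC-1 retained so stronger ABCB1 efflux block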
Avidin bead fluor = green autofluorescence of compounds with avidin beads – biophysical, 488/530 nm, flow cytometry, artefact control, profiling panel; 0.38% of 220,000 active; compound fluorescence 488/530 nm; active compounds read high; AID 1775, 2009; fluorescence (KMESF) at 10 µM; in the data active = fluorescence above about 47
ABCG2 inh = ABCG2 efflux pump inhibitors, primary screen, multiplex with ABCB1, IgMXP3 cells, flow cytometry. JC-1 efflux. inhibition, % at 6.6 µM. AID 1325, 2008. Broad substrate specificity ATP-binding cassette transporter ABCG2 (Homo sapiens), Q9UNQ0. 0.1% of 190,000 active;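 active = inhibition above 80%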
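System: two drug-resistant human cell lines, ABCG2 and ABCB1; controls: nicardipine high and DMSO low controls; times: 10 min exposure at 25 °C with rotation, no wash; detection: flow cytometry of retained JC-1 fluorescence; read-out basis: percent efflux inhibition, scaled nicardipine 100% to DMSO 0%; doses: one concentration, 6.6 µM final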
L major viab = Leishmania major promastigote growth inhibition, primary screen; Leishmania major promastigotes, resazurin fluorescence viability; inhibition, % at 10 µM; 9% of 200,000 active;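 note: promastigotes grown with compound for 44 hours at 28 °C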
PKD1 inh = inhibitors of human PKD1 kinase, biochemical, fluorescence polarization; PKD1 kinase fluorescence polarization assay; inhibition, % (test concentration not listed); 0.056% of 200,000 active; AID 797, 2007
GSH bead fluor = compound fluorescence on glutathione beads, profiling panel, artefact control, biophysical, 488/530 nm, flow cytometry | GSH beads flow cytometry, compound fluorescence 488/530 nm; active compounds read high | fluorescence (KMESF) at 10 µM | 0.25% of 190,000 active; in the data active = fluorescence above about 89;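 note: glutathione beads carrying GST-tagged Bcl family fusion proteins plus one bare bead set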
Hits are given with their value; 0 = inactive; - = not tested or not shown. The sample as a whole holds a higher share of hits than the screen did. Cut-off read from the data, not from the text of the source, unless noted: active = inhibition above about 50%; inactive = the rest.

SMILES | ABCB1 inh | Avidin bead fluor | ABCG2 inh | L major viab | PKD1 inh | GSH bead fluor
CCCCC(c1nnnn1Cc1ccco1)N1CCN(c2nc3ccccc3s2)CC1 (centres undefined) | 0 | 0 | 0 | 97.5 | 0 | 0
COC(=O)c1ccc(/C=C/C(=O)c2cccc(OC)c2)cc1 | 0 | 0 | 0 | 0 | 0 | 0
C=C(C)COc1ccc(-c2[nH]ncc2Oc2cccc(OC)c2)c(O)c1 | 0 | 0 | 0 | 74.0 | 0 | 0
CCOC(=O)c1ccc(CN(Cc2ccccc2)S(=O)(=O)c2cccc([N+](=O)[O-])c2)cc1 | 0 | 0 | 0 | 0 | 0 | 0
CCCNCc1cc(Br)ccc1OCC(=O)NCCc1ccccc1 | 0 | 0 | 0 | 51.9 | 0 | 0
Cc1ccc(Cl)cc1NC(=S)NCc1cccn1C | 0 | 0 | 0 | 51 | 0 | 0
Cc1noc(C)c1COC(=O)C1(c2cccc(F)c2)CCCC1 | 0 | 0 | 0 | 0 | 0 | 0
CCc1nc(C)ccc1OC(=O)C12CC3CC(CC(C3)C1)C2 | 0 | 0 | 0 | 0 | 0 | 0
CSc1nn(CCc2ccncc2)c(=S)s1 | 0 | 0 | 0 | 56 | 0 | 0
CS(=O)(=O)c1ccc(Sc2nc3ccccc3[nH]2)c([N+](=O)[O-])c1 | 0 | 0 | 0 | 0 | 0 | 0
CCN(Cc1ccccc1)C(=O)C1CCN(Cc2ccc(SC)cc2)CC1 | 0 | 0 | 0 | 88 | 0 | 0
COCCNC(=O)C(c1cccnc1)N(Cc1ccccc1)C(=O)Cn1nnc2ccccc21 (centres undefined) | 0 | 0 | 0 | 0 | 0 | 0
COc1ccc(/C=C/C(=O)c2ccc(NC(=O)c3cccs3)cc2)cc1OC | 0 | 0 | 0 | 98.2 | 0 | 0
Cc1ccc(NS(=O)(=O)c2ccc(NC(=O)c3cccs3)cc2)cc1 | 0 | 0 | 0 | 0 | 0 | 0
OC1(c2cccc(C(F)(F)F)c2)CCN(Cc2nc(-c3cnccn3)no2)CC1 | 0 | 0 | 0 | 78 | 0 | 0
CC1(C)Cc2c(sc3nc(SCC(=O)NCc4ccco4)n(-c4ccccc4)c(=O)c23)CS1 | 0 | 0 | 0 | 52.8 | 0 | 0
NC(=NCCc1ccccc1)NS(=O)(=O)c1cccs1 | 0 | 0 | 0 | 0 | 0 | 0
COc1ccc(O)c(C(=O)CC(=O)c2ccccc2C)c1 | 0 | 0 | 0 | 92.0 | 0 | 0
COC(=O)c1ccc2c(=O)[nH]c(CSc3nnc(C(F)(F)F)n3C)nc2c1 | 0 | 0 | 0 | 56 | 0 | 0
COc1ccc(OC)c(/C=N/NC(=O)CNC(=O)c2ccc(S(=O)(=O)N3CCOCC3)cc2)c1 | 0 | 0 | 0 | 65 | 0 | 0
Cc1ccc2nc(C(=O)N3CCc4c([nH]c5ccccc45)C3c3ccccn3)cn2c1 (centres undefined) | 0 | 0 | 0 | 68 | 0 | 0
Cc1cc(C)c2c(N)c(C(=O)c3ccccc3)sc2n1 | - | 0 | - | - | - | -
CCOc1ccc(S(=O)(=O)N2CCN(c3ccccc3OC)CC2)c2cccnc12 | 0 | 0 | 0 | 0 | 0 | 0
Cc1cc(=O)oc2cc(Oc3ccc([N+](=O)[O-])cc3[N+](=O)[O-])ccc12 | - | 0 | 0 | 86 | 0 | 0
N#Cc1nc(-c2ccccc2)oc1NCCN1CCCCC1 | 0 | 0 | 0 | 86.6 | 0 | 0
SMILES | ABCB1 inh | Avidin bead fluor | ABCG2 inh | L major viab | PKD1 inh | GSH bead fluor
CCCCOC(=O)c1ccc(NC(=O)COC(=O)CSc2nc(C)cc(C)n2)cc1 | 0 | 0 | 0 | 0 | 0 | 0
O=C(O)/C=C/C(=O)Nc1ccc(-c2ccccc2)cc1 | 0 | 0 | 0 | 0 | 0 | 0
COc1ccc(N(C(=O)c2ccco2)C(C(=O)NC2CCCCC2)c2cccs2)cc1OC (centres undefined) | 0 | 0 | 0 | 0 | 0 | 0
Cc1ccc(N(C)C(=O)N2CCN(S(=O)(=O)c3c(C)cc(C)cc3C)CC2)cc1 | 0 | 0 | 0 | 98 | 0 | 0
O=C(N/N=C/c1ccccn1)c1ccc(NC(=O)c2cccc([N+](=O)[O-])c2)cc1 | 0 | 0 | 0 | 0 | 0 | 0
OCCCN1CCN(CCCOc2ccccc2-c2ccccc2)CC1 | 0 | 0 | 0 | 93 | 0 | 0
COc1ccc(S(=O)(=O)N2Cc3ccccc3CC2C(=O)Nc2nccs2)cc1 (centres undefined) | 0 | 0 | 0 | 99 | 0 | 0
CC1=CC(C)(C)N(S(=O)(=O)c2ccc(C)cc2)c2ccccc21 | 0 | 0 | 0 | 100.0 | 0 | 0
Cc1cc2c(c(=O)o1)C(c1cccs1)C(C#N)=C(N)O2 (centres undefined) | 0 | 0 | 0 | 62 | 0 | 0
